Laboratory results reported in PubChem BioAssay.
Records with an inconclusive call do not appear.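 How the source made its calls, unless noted: active means viability at or below 27.92% in each of two runs, the all-compound median minus 4 SD; inconclusive means no clear call, values can overlap the other calls; inactive means the rest.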

Key:
[1] = OD615 S. cerevisiae growth inhibition, permissive medium, pilot counter-assay, permissive growth control for S. cerevisiae lifespan shortening project (AID 705;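 active means growth inhibition above 25% in both replicates, a cutoff set 3 SD above the mean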); details: OD615, 24 h, at 10 µM, hits give high values
Outline: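 System: S. cerevisiae with engineered DeaD lifespan system / Measured by: absorbance (optical density) at 615 nm / Read-out: reduction in yeast growth (OD615) / Times: 4 h cell pre-growth, 24 h exposure at 30 °C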

[2] = Restrictive medium S. cerevisiae growth inhibition, OD615, pilot screen of yeast lifespan reduction project, restrictive growth control (AID 706;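 active means growth inhibition above a set limit, 3 SD over mean compound inhibition, in both replicates, cut at about 43% in these data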;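 further: modified DeaD lifespan yeast strain shifted to restrictive glucose medium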); details: OD615, 48 h, at 10 µM, hits give high values
Outline: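 System: Engineered S. cerevisiae DeaD strain | Buffer or medium: Glucose-based CSMM-D restrictive medium | Schedule: 4 h pre-incubation, 48 h exposure at 30 °C | Technique: Optical density at 615 nm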

[3] = viability gain of MRP-1-high H69AR cells under doxorubicin, pilot screen, MRP-1 activator project, CellTiter-Glo, duplicate (AID 807;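 active means viability increase at or above a cutoff of the median across tested compounds plus 3 SD, cut at about 8.5% in these data, passing the limit was not always enough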;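 further: compound pretreatment 18-22 h then 72 h combined with doxorubicin; 0% = doxorubicin alone and 100% = vehicle without doxorubicin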); details: H69AR viability with doxorubicin, CellTiter-Glo luminescence; at 10 µM; hits give high values
[4] = growth suppression of beta-catenin knockout HCT116, pilot screen, human colon tumor cells (AID 823;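 active means cell viability at or below a set limit in both duplicate runs, the limit being the all-compound median minus 4 SD, cut at about 23% in these data, passing the limit was not always enough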;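 further: 0% = wells killed by 20 µM Hyamine and 100% = untreated DMSO cell wells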); details: CellTiter-Glo, 60 h, at 10 µM, hits give low values
[5] = growth suppression of PTEN-deleted HCT116, pilot screen, cell-based, HCT116 clonal line, CellTiter-Glo (AID 824); details: 60 h, at 10 µM, hits give low values;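 further: 0% = 20 µM Hyamine control and 100% = vehicle cell control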
[6] = inhibitors of the yeast RAM network, pilot screen, dse1pr::URA3 reporter, 5-FOA selection (AID 869;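 active means inhibition over a set limit, the all-compound mean plus 3 SD, in both replicate runs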;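 further: 0% = DMSO wells with no growth and 100% = 10 µM 1-NA-PP1 with full growth; RAM network block rescues cells from 5-FOA so hits raise OD615 growth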); details: S. cerevisiae dse1pr::URA3 5-FOA growth, OD615, 2 d; at 10 µM; hits give high values; strain carries analog-sensitive mutant Cbk1 kinase
[7] = RAM signaling pathway blockade in yeast – S. cerevisiae, Pdr1DBD-CYC8 efflux-inhibited sensitized strain, primary screen (AID 1298;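 active means RAM network inhibition above 8.4% in each of two replicates, 3 SD over the compound average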;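 further: 0% = DMSO untreated cells without growth and 100% = 10 µM 1-NA-PP1 full growth; higher means more yeast growth rescued from 5-FOA killing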); details: S. cerevisiae cbk1-as DSE1-URA3 strain, 5-FOA growth OD615, 2 d; at 50 µM; hits give high values

O=C(COc1ccc(S(=O)(=O)NC2CCCCC2)cc1)N1CCN(c2ccc(F)cc2)CC1
inactive: growth inhibition [1] -6.21% | growth inhibition [2] -0.445% | viability increase [3] -0.23% | viability [4] 65.5% | viability [5] 67.1% | inhibition [6] -0.725% | RAM network inhibition [7] 3.14%

Cc1ccc(C)c(-n2c(Cc3cc(=O)[nH]c(=O)[nH]3)nnc2SC(C)C)c1
inactive: growth inhibition [1] 0.205% | growth inhibition [2] 11.1% | viability increase [3] -3.19% | viability [4] 97.7% | viability [5] 89.9% | inhibition [6] 1.74% | RAM network inhibition [7] 0.84%

O=C1CC(c2ccccc2)CC(O)=C1C=NCCN1CCNCC1 (configuration not stated)
inactive: growth inhibition [1] -21.5% | growth inhibition [2] -14.2% | viability increase [3] 1.22% | viability [4] 99.2% | viability [5] 98.1% | inhibition [6] -0.42% | RAM network inhibition [7] -1.05%

O=C(Cn1cnc2c(nnn2-c2ccccc2)c1=O)NCCc1ccccc1
inactive: growth inhibition [1] -0.435% | growth inhibition [2] -10.4% | viability increase [3] -1.04% | viability [4] 105% | viability [5] 100% | inhibition [6] 0.75% | RAM network inhibition [7] 3.12%

CCOc1ccc(N(CC(=O)O)S(=O)(=O)c2cccnc2)cc1
inactive: growth inhibition [1] -0.125% | growth inhibition [2] -2.17% | viability increase [3] 1.18% | viability [4] 94.4% | viability [5] 102% | inhibition [6] -0.27% | RAM network inhibition [7] 7.23%

Cn1nnnc1SCC(=O)c1cccs1
inactive: growth inhibition [1] -23.8% | growth inhibition [2] -13% | viability increase [3] -2.93% | viability [4] 93% | viability [5] 90.9% | inhibition [6] 1.24% | RAM network inhibition [7] 1.92%

Cc1ccc(-c2nc(C3CCCN(S(=O)(=O)c4ccc(C)cc4)C3)no2)cc1 (configuration not stated)
inactive: growth inhibition [1] -10.8% | growth inhibition [2] 9.18% | viability increase [3] 5.21% | viability [4] 85.2% | viability [5] 84.3% | inhibition [6] 1.08% | RAM network inhibition [7] -1.57%

Cc1ccccc1-n1c(Cn2c(=O)sc3ccccc32)nnc1SCC(=O)Nc1nccs1
inactive: growth inhibition [1] -3.9% | growth inhibition [2] -13% | viability increase [3] -5.13% | viability [4] 75.2% | viability [5] 59.9% | inhibition [6] 2.25% | RAM network inhibition [7] 5.86%

O=C(NCN1CCc2ccccc2C1)c1cnccn1
inactive: growth inhibition [1] -18.3% | growth inhibition [2] -15.1% | viability increase [3] -3.49% | viability [4] 96.3% | viability [5] 96.6% | inhibition [6] 3.92% | RAM network inhibition [7] 5.24%

Cc1ccc(Nc2cc(C)nc3nc(C)nn23)cc1
inactive: growth inhibition [1] -3.6% | growth inhibition [2] -11.9% | viability increase [3] -3.16% | viability [4] 97.4% | viability [5] 95.7% | inhibition [6] 2.35% | RAM network inhibition [7] 3.26%

CCc1ccc(C2CC(=O)N3CN(c4ccccc4)CSC3=C2C#N)cc1 (configuration not stated)
inactive: growth inhibition [1] 3.98% | growth inhibition [2] 21.7% | viability increase [3] -3.73% | viability [4] 101% | viability [5] 90.6% | inhibition [6] 1.68% | RAM network inhibition [7] -0.78%

CC(C)N(C(=O)COc1ccc(Br)cc1Cl)C(C)C
inactive: growth inhibition [1] -6.94% | growth inhibition [2] -12.8% | viability increase [3] 0.81% | viability [4] 76.5% | viability [5] 83.1% | inhibition [6] 1.12% | RAM network inhibition [7] 0.74%

Cc1ccc(C2CC(c3cccc(C)c3)n3nc(N)nc3N2)cc1 (configuration not stated)
inactive: growth inhibition [1] -0.275% | growth inhibition [2] 16.7% | viability increase [3] -3.52% | viability [4] 89.6% | viability [5] 81% | inhibition [6] 1.81% | RAM network inhibition [7] 1.43%

Cc1oc(-c2ccc(Cl)cc2)nc1CN1CCCC(C(=O)N2CCN(C(=O)c3ccco3)CC2)C1 (configuration not stated)
inactive: growth inhibition [1] -8.52% | growth inhibition [2] -14.5% | viability increase [3] -4.07% | viability [4] 33.8% | viability [5] 54.6% | inhibition [6] -0.38% | RAM network inhibition [7] 7.1%

Cc1cccn2cc(CCNC(=O)c3ccc(Br)o3)nc12
inactive: growth inhibition [1] -8.18% | growth inhibition [2] -5.67% | viability increase [3] -1.61% | viability [4] 99% | viability [5] 94.3% | inhibition [6] 1.12% | RAM network inhibition [7] 1.91%

Cc1ccc(-c2nn3c(C)nnc3s2)cc1NC(=O)c1ccco1
inactive: growth inhibition [1] 3.94% | growth inhibition [2] 25.2% | viability increase [3] -5.34% | viability [4] 113% | viability [5] 103% | inhibition [6] 2.53% | RAM network inhibition [7] 1.06%

CCOC(=O)Cc1csc(NC(=O)Nc2ccccc2)n1
inactive: growth inhibition [1] -11.8% | growth inhibition [2] -12.1% | viability increase [3] -0.81% | viability [4] 53.2% | viability [5] 53.2% | inhibition [6] 0.665% | RAM network inhibition [7] 4.19%

O=C(Nc1ccccc1)C1CC=CCC1C(=O)OCC1CCCO1 (configuration not stated)
inactive: growth inhibition [1] -9.52% | growth inhibition [2] -20.7% | viability increase [3] 0.15% | viability [4] 102% | viability [5] 102% | inhibition [6] 2.69% | RAM network inhibition [7] 0.98%

Cc1cccc(-c2nnc(-c3ccccc3)o2)c1
inactive: growth inhibition [1] -8.19% | growth inhibition [2] -3.2% | viability increase [3] -5.21% | viability [4] 78% | viability [5] 81.7% | inhibition [6] 1.5% | RAM network inhibition [7] 1.78%

COc1cccc2c(=O)n(CC(=O)N3CCN(c4ccccc4)CC3)ccc12
inactive: growth inhibition [1] -7.37% | growth inhibition [2] -7.01% | viability increase [3] -0.94% | viability [4] 99.7% | viability [5] 98.1% | inhibition [6] 1.39% | RAM network inhibition [7] 4.22%

CS(=O)(=O)N(Cc1ccc(C(=O)NCc2ccco2)cc1)c1ccccc1
inactive: growth inhibition [1] -6.5% | growth inhibition [2] -0.32% | viability increase [3] -3.9% | viability [4] 94% | viability [5] 100% | inhibition [6] -0.1% | RAM network inhibition [7] 4.76%

COC(=O)C1=C(C)N(Cc2cccnc2)C(=O)C1
inactive: growth inhibition [1] -10.7% | growth inhibition [2] -8.8% | viability increase [3] -1.77% | viability [4] 98.7% | viability [5] 102% | inhibition [6] 2.84% | RAM network inhibition [7] 5.02%

Clc1ccccc1-c1ccc(/C=N/n2cnnc2)o1
inactive: growth inhibition [1] -1.67% | growth inhibition [2] 11.9% | viability increase [3] -1.41% | viability [4] 102% | viability [5] 95.1% | inhibition [6] 1.61% | RAM network inhibition [7] 4.98%

CC1CCCN(c2nc3c(c(=O)[nH]c(=O)n3C)n2Cc2ccccc2Cl)C1 (configuration not stated)
inactive: growth inhibition [1] -15.4% | growth inhibition [2] -35.9% | viability increase [3] -5.4% | viability [4] 84.9% | viability [5] 81% | inhibition [6] 0.485% | RAM network inhibition [7] 9.1%

Cc1ccc(SCCNC(=O)C(CO)(CO)CO)cc1
inactive: growth inhibition [1] 2.57% | growth inhibition [2] -1.61% | viability increase [3] -0.51% | viability [4] 101% | viability [5] 98.7% | inhibition [6] 0.935% | RAM network inhibition [7] 0.52%

CCOc1ccc(C2CC(c3ccccc3C)n3ncnc3N2)cc1 (configuration not stated)
inactive: growth inhibition [1] -6.31% | growth inhibition [2] 13.4% | viability increase [3] -1.48% | viability [4] 87.3% | viability [5] 77.4% | inhibition [6] 1.83% | RAM network inhibition [7] -1.78%

COc1ccc(S(=O)(=O)n2nc(-c3cc(OC)c(OC)c(OC)c3)cc2N)cc1OC
inactive: growth inhibition [1] -12% | growth inhibition [2] 12.7% | viability increase [3] -3.64% | viability [4] 56.3% | viability [5] 74.8% | inhibition [6] 0.16% | RAM network inhibition [7] 5.52%

CCOC(=O)N1CCC(NC(=O)CN2C(=O)CSc3ncccc32)CC1
inactive: growth inhibition [1] 0.38% | growth inhibition [2] -5.29% | viability increase [3] -0.23% | viability [4] 104% | viability [5] 99% | inhibition [6] 2.81% | RAM network inhibition [7] 1.48%

O=S(=O)(Nc1cccc(-c2nc3cccnc3s2)c1)c1ccc2c(c1)OCCO2
inactive: growth inhibition [1] -0.93% | growth inhibition [2] 13.3% | viability increase [3] 0.73% | viability [4] 97.7% | viability [5] 85.3% | inhibition [6] 3.69% | RAM network inhibition [7] 5.51%

CC1(C(=O)NCc2cccnc2)CCC(=O)N1Cc1cccs1 (configuration not stated)
inactive: growth inhibition [1] -2.29% | growth inhibition [2] -1.24% | viability increase [3] 0.38% | viability [4] 108% | viability [5] 102% | inhibition [6] 0% | RAM network inhibition [7] 3.95%

COc1ccccc1S(=O)(=O)Cc1ccc(C(=O)NCc2ccc3c(c2)OCO3)o1
inactive: growth inhibition [1] -4.21% | growth inhibition [2] -26.9% | viability increase [3] -2.83% | viability [4] 91.9% | viability [5] 87.4% | inhibition [6] 1.9% | RAM network inhibition [7] 6.73%

C=CCSc1nnc2c(n1)OC(c1cccnc1)Nc1ccccc1-2 (configuration not stated)
inactive: growth inhibition [1] 8.11% | growth inhibition [2] 13.7% | viability increase [3] -2.34% | viability [4] 95.5% | viability [5] 88% | inhibition [6] 1.75% | RAM network inhibition [7] 1.38%

Cc1cccc(-n2c(Cc3cc(=O)[nH]c(=O)[nH]3)nnc2SC(C)C)c1
inactive: growth inhibition [1] -8.09% | growth inhibition [2] -1.15% | viability increase [3] -1.84% | viability [4] 101% | viability [5] 97.7% | inhibition [6] 1.72% | RAM network inhibition [7] 3.87%

COc1nc(NC(C)(C)C)nc(Oc2ccc(=O)n(C)n2)n1
inactive: growth inhibition [1] -0.24% | growth inhibition [2] -10.7% | viability increase [3] 0.23% | viability [4] 102% | viability [5] 96.5% | inhibition [6] 0.495% | RAM network inhibition [7] 5.11%

O=C(NC1CCCCCC1)C1CCN(C(=O)Cc2ccccc2)CC1
inactive: growth inhibition [1] -11.1% | growth inhibition [2] -9.52% | viability increase [3] -1.12% | viability [4] 101% | viability [5] 94.3% | inhibition [6] 0.785% | RAM network inhibition [7] 3.07%

COc1ccc(N(CC(=O)NCc2ccc3c(c2)OCO3)S(=O)(=O)c2c(C)nn(C)c2C)cc1
inactive: growth inhibition [1] -12.2% | growth inhibition [2] -3.47% | viability increase [3] -2.86% | viability [4] 101% | viability [5] 101% | inhibition [6] 0.12% | RAM network inhibition [7] 2.04%
